One assay concerns the target Histone deacetylase 1 (Homo sapiens, UniProt Q13547). Description: Inhibition of human HDAC1 at 1 uM using p53 (379 to 382 residues) derived fluorogenic peptide RHKKAc. The method, boiled down:
(§1)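 Isoform profiling run by a commercial vendor with compounds at 1 µM. Values are percent inhibition, each the average of two determinations.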

Assay [1] concerns the target T1, Histone deacetylase 2 (Homo sapiens, UniProt Q92769). Description: Inhibition of human HDAC2 at 1 uM using p53 (379 to 382 residues) derived fluorogenic peptide RHKKAc. The method, boiled down: as §1
Assay [2] has as its target Histone deacetylase 3/Nuclear receptor corepressor 2 (HDAC3/NCoR2) (Homo sapiens) (UniProt O15379+Q9Y618). As to the kind of experiment: Inhibition of human HDAC3/NCOR2 at 1 uM using p53 (379 to 382 residues) derived fluorogenic peptide RHKKAc. It counts as protein-complex assay. The method, boiled down:
as §1

Assay [3] addresses T1, Histone deacetylase 2. As to the kind of experiment: Inhibition of human HDAC2 using p53 (379 to 382 residues) derived fluorogenic peptide RHKKAc.
The target in assay [4] is Histone deacetylase 4 (Homo sapiens) (UniProt P56524). Description: Inhibition of human HDAC4 at 1 uM using Boc-Lys(trifluoroacetyl)-AMC substrate. The essentials:
as §1

The target in assay [5] is T2, Histone deacetylase 8 (Homo sapiens) (UniProt Q9BY41).
T2 sequence (whole entry): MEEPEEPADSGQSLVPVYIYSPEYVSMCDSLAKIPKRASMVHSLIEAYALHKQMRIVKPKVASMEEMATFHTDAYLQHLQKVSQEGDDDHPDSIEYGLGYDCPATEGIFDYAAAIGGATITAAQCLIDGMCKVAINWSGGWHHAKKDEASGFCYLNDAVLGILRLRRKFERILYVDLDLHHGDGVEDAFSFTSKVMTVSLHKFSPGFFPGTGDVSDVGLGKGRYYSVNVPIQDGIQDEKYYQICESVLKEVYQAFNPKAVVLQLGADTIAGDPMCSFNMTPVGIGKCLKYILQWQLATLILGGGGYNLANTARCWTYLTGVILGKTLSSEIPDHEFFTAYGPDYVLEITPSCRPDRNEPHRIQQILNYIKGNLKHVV
Description: Inhibition of human HDAC8 at 1 uM using p53 (379 to 382 residues) derived fluorogenic peptide RHKAcKAc. The method, boiled down:
as §1

For a further assay, the system named is MDA-MB-231. Description: Induction of tumor growth dela of human MDA-MB-231 cells xenografted in NOD/SCID mouse injected with cells pretreated with 5 uM compound for 48 hrs assessed as reduction in tumor volume at 100 mg/kg, po dosed via gavage once daily starting on day 2 post injection and continuing through day 26. It is filed as functional, organism-based. The essentials:
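Cells pretreated 48 h with 5 µM compound or DMSO, trypsinized and injected at 50,000 cells/0.1 ml in 50% Matrigel into the left 4th inguinal mammary fat pad of female NOD/SCID mice (N = 10 per group). Dosed 100 mg/kg by oral gavage once daily in 0.5% methylcellulose/0.1% Tween 80 in water. Caliper volume = (width² x length) x 0.52. Incidence by log-rank test, volume at day 27 by t-test.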

Molecules are shown by their SMILES. The source made the active and inactive calls. The calls are words filed in the database; no cut-off is given here. Where only a bound is given, the exact number is not on record here.

T1 sequence (Q92769 whole entry, the tested form may be a part): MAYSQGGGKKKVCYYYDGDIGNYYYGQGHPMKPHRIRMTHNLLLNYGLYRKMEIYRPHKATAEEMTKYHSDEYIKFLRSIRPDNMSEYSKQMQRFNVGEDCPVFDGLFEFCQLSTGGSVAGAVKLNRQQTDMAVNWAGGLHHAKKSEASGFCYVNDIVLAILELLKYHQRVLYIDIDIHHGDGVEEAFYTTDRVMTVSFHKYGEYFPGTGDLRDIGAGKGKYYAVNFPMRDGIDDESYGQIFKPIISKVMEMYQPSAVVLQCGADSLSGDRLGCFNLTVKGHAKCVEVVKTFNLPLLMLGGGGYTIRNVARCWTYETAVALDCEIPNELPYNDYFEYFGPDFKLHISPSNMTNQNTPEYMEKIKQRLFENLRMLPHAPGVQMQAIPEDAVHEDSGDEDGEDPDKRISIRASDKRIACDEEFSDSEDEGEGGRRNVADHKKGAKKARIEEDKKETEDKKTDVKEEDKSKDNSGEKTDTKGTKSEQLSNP
Sequence of Histone deacetylase 4 (Homo sapiens) (P56524 whole entry): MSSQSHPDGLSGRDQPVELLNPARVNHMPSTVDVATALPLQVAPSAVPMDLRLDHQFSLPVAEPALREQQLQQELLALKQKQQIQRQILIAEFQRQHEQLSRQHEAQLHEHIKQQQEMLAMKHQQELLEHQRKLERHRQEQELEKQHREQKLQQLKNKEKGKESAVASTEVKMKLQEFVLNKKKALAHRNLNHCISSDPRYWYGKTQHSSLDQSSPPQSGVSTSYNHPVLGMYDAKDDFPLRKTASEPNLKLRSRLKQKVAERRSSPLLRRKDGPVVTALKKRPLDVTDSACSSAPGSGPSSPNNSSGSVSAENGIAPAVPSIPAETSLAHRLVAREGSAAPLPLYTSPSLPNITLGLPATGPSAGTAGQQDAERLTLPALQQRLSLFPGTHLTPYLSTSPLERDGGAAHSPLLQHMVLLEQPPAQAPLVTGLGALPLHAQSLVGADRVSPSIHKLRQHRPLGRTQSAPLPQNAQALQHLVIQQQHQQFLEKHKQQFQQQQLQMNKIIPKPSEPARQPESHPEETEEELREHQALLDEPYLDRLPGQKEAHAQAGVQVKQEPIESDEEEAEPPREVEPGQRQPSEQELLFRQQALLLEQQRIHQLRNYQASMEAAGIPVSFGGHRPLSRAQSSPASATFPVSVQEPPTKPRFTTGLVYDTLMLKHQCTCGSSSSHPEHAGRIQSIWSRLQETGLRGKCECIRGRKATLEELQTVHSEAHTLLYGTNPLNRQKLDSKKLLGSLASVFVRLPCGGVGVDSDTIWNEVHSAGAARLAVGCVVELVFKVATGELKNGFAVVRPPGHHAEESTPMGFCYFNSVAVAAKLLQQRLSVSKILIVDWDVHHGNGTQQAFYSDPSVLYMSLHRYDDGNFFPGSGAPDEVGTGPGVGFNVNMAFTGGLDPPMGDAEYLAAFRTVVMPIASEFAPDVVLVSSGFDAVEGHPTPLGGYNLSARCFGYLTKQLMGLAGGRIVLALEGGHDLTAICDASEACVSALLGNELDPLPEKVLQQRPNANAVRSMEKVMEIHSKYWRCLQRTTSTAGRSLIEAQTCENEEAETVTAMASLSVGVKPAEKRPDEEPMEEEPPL
Sequence of Histone deacetylase 1 (Q13547 whole entry, the tested form may be a part, canonical isoform): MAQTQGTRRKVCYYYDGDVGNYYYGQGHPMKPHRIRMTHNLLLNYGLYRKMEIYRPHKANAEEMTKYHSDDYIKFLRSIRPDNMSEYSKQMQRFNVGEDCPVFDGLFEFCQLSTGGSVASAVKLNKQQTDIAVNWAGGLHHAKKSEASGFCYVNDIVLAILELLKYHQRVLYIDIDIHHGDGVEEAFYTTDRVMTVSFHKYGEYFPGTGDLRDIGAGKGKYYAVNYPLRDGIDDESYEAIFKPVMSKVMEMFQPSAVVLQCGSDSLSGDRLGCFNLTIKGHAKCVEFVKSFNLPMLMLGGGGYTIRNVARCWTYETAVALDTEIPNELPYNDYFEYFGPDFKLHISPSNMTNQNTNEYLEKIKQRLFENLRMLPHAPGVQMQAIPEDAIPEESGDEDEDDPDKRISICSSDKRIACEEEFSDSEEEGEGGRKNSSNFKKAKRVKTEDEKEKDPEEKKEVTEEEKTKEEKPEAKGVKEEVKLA

Turning to `CC(C)(C(=O)Nc1ccc(C(=O)Nc2ccc(F)cc2N)cc1)c1ccccc1`, the inhibition against Histone deacetylase 1 was 8%; against Histone deacetylase 2 [1] it was 5%; in assay [2], 87%; in assay [4], 0%; in assay [5] it was 0%. The compound also returned an IC50 against Histone deacetylase 2 [3] greater than 10 µM. Further, the result in the assay with MDA-MB-231 was Active.

Values taken from ChEMBL document CHEMBL4130443, “Targeting breast cancer stem cells by novel HDAC3-selective inhibitors” (Eur J Med Chem, 2017).
